From publication PMC12089494 (Nature Communications, 2025)
≈ marks a conversion by molar mass, not a printed value. Where two headings read alike, the source gives them in different places.

Key:
[1] = cited from earlier work
[2] = Single-pass intestinal perfusion; assay type: in vivo, Wistar rats
Method in brief: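 Male Wistar germ-free and age-matched SPF rats (6-week-old, 250–300 g), n = 6 per group. Fasted 12 h with free water, anaesthetised with intramuscular ketamine-xylazine (80 mg/kg and 20 mg/kg), kept on a heated surface at 37 ± 1 °C. Intestine perfused single-pass in situ for 2 h, sampled at 15-min intervals, and Peff determined. Perfused and unperfused segments were collected for microbiological detection.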

[3] = SPIP in GF rats mono-colonized with BTWT/BFWT or BTΔSPT/BFΔSPT; assay type: in vivo, Wistar rats; details: for Peff plateau: SPIP 30 mg/L NAC
Method in brief: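 Germ-free Wistar rats (6-week-old) fed a fat-free diet (0% kcal fat, 76% carbohydrate, 24% protein) containing only PAA for 12 weeks. Wild-type or SPT-deleted Bacteroides strains, grown anaerobically at 37 °C in BHI with […] cysteine and resuspended in oxygen-free PBS, then given with the diet (10⁸ CFU/μL of PBS per rat, three times weekly) for 8 weeks. In situ single-pass perfusion and Peff determination followed.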

[4] = cited from earlier work; remark: listed apart in the source

## CC(=O)N[C@@H](CS)C(=O)O [NAC, N-Acetylcysteine]
[1]
  aqueous solubility: 163.9 mg/mL (≈ 1000 mM)
[1]; pH 7.4
  aqueous solubility: 163.9 mg/mL (≈ 1000 mM)
[2]; GF rats, SPIP
  Peff plateau: 1.446 × 10^–4 cm/s
[2]; GF vs SPF rats
  Peff increase in GF rats than SPF controls: two-fold increase
[3]; GF^BFΔSPT rats
  Peff plateau: 1.417 × 10^–4 cm/s
[3]; GF^BTΔSPT and GF^BFΔSPT rats vs wild-type colonized
  Peff increase than GF^BTWT and GF^BFWT littermates: approximately with the two-fold increase
[3]; GF^BTΔSPT rats
  Peff plateau: 1.216 × 10^–4 cm/s
[4]; different populations
  within-study coefficients of variability (CVs): 35-45%
[4]; oral dose of NAC 400 mg, reduced form
  tmax: 30 min
[4]; oral dose of NAC 400 mg
  Bio-availability, reduced form: 4.0%
  Bio-availability, total drug: 9.1%
  Cmax of the reduced form: 3470 ng/mL
